Measurements published in ChEMBL document CHEMBL4028856, “Discovery of Small Molecules Targeting the Synergy of Cardiac Transcription Factors GATA4 and NKX2-5” (J Med Chem, 2017).
Active and inactive are the calls of the source. The rule behind the calls is not given here.

Columns and labels:
[1] = target: Vascular endothelial growth factor receptor 2 (Homo sapiens) (UniProt P35968); test: Inhibition of human VEGFR2 at 30 uM
In short: (§1)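 48-kinase profiling panel; compounds tested at 30 μM in duplicate.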

[2] = Induction of aggregation of compound at 3 to 30 uM by nephalometric method
[3] = target: Parathyroid hormone 2 receptor (Homo sapiens) (UniProt P49190); test: Agonist activity at human PTH2 receptor expressed in Chem-1 cells assessed as induction of calcium flux at 12.5 uM by fluorescence assay; assay type: functional, cell-based
Sequence of Parathyroid hormone 2 receptor (Homo sapiens) (P49190 whole entry): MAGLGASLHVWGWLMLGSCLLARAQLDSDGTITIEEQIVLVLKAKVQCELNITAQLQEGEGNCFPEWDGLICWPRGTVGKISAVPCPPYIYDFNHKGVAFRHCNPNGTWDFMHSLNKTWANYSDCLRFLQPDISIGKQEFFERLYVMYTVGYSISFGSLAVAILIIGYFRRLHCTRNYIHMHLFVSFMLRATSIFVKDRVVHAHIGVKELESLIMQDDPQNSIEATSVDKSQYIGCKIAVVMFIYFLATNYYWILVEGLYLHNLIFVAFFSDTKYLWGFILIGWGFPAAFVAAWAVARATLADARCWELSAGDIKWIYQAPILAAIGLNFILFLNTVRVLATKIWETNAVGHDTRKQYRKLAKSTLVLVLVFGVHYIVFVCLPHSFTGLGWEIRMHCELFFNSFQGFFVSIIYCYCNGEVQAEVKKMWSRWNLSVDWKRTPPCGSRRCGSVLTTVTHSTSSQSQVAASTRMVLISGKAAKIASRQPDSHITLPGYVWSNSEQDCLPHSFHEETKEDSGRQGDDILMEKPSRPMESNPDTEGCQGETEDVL
In short: (§2)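 GPCR profiling panel of cell-based functional assays covering 165 GPCRs; agonist mode tested at 12.5 μM and antagonist mode at 10 μM, in duplicate.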

[4] = target: Parathyroid hormone 2 receptor (Homo sapiens) (UniProt P49190); test: Antagonist activity at human PTH2 receptor expressed in rat Chem-1 cells assessed as inhibition of TIP-39 induced calcium flux at 10 uM by fluorescence assay; assay type: functional, cell-based; in short: as §2
[5] = Stability of compound in DMSO assessed as formation of N-[4-(Ethylamino)phenyl]-5-methyl-3-phenylisoxazole-4-carboxamide at 3 to 5 uM at room temperature measured after 6 months by HPLC/MS method; assay type: physicochemical; settings: 4383 h
[6] = target: Cannabinoid receptor 2 (Homo sapiens) (UniProt P34972); test: Agonist activity at human CB2 receptor expressed in rat hematopoietic Chem-4 cells assessed as induction of calcium flux at 12.5 uM by fluorescence assay; assay type: functional, cell-based; in short: as §2
Sequence of Cannabinoid receptor 2 (Homo sapiens) (P34972 whole entry): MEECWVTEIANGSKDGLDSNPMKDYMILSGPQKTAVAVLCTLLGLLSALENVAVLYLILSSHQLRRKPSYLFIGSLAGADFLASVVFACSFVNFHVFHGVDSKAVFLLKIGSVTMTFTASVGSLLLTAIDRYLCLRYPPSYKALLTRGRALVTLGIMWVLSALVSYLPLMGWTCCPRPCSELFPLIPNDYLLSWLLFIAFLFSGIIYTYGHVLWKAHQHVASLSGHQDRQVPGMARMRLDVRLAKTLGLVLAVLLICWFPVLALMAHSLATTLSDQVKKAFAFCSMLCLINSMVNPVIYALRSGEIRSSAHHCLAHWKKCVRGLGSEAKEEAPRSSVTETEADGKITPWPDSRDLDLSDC

[7] = target: GATA4/NKX2-5 (Rattus norvegicus) (UniProt P46152+O35767); test: Inhibition of GATA4/NKX2-5 interaction in neonatal rat ventricular cardiomyocyte hypertrophy model assessed as decrease in mechanical stretching-induced cell surface area at 10 uM after 48 hrs by alpha-actinin/phalloidin/DAPI staining-based fluorescence microscopic method
In short: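 Neonatal rat ventricular myocytes seeded at 10^6/well on collagen I flexible plates, cultured 48 h, then given 10 μM in serum-free medium under equibiaxial cyclic stretch (0.5 Hz, 10–20%) 48 h; nonstretched controls. Fixed, stained α-actinin/phalloidin/DAPI; α-actinin+ cell area (>200 cells/specimen) normalized to untreated nonstretched; three experiments, mean ± SEM.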

[8] = target: Cannabinoid receptor 2 (Homo sapiens) (UniProt P34972); test: Antagonist activity at human CB2 receptor expressed in rat hematopoietic Chem-4 cells assessed as inhibition of CP55940 induced calcium flux at 10 uM by fluorescence assay; assay type: functional, cell-based; in short: as §2
[9] = species: Homo sapiens; test: Inhibition of human PKA at 30 uM; in short: as §1
[10] = Drug metabolism in mouse embryonic stem cells assessed as formation of N-[4-(Ethylamino)phenyl]-5-methyl-3-phenylisoxazole-4-carboxamide at 3 to 5 uM measured after 10 days by HPLC/MS method; assay type: ADME, cell-based; settings: embryonic stem cell, 240 h
In short: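 Mouse embryonic stem cells exposed 5 and 10 days to 3 or 5 μM, with DMSO and EB differentiation medium blanks. Medium extracted with chloroform; cells pelleted, saline-washed twice, sonicated in chloroform. UPLC-ESI(+)-QTOF/MS, BEH C18, 0.1% formic acid water/acetonitrile gradient 7–80% B over 5 min, 0.6 mL/min, 40 °C.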

[11] = target: Transcription factor GATA-4 (Mus musculus) (UniProt Q08369); test: Inhibition of binding of mouse GATA4 to [32P]-double stranded oligonucleotide expressed in African green monkey COS-1 cells at 50 uM preincubated for 10 mins followed by [32P]-double stranded oligonucleotide addition measured after 20 mins by EMSA method; assay type: cell-based
Sequence of Transcription factor GATA-4 (Mus musculus) (Q08369 whole entry): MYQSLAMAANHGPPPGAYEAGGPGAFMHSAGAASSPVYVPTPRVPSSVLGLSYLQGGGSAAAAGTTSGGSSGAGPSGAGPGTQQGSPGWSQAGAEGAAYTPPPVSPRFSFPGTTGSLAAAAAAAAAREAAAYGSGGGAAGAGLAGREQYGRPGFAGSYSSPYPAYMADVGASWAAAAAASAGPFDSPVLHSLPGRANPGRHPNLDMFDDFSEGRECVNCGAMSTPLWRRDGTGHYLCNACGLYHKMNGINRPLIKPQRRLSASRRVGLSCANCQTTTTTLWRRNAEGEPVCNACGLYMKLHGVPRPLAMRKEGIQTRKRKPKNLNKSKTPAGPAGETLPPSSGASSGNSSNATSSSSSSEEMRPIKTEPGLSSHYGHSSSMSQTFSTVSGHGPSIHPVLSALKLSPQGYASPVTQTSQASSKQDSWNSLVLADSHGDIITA
In short: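 Nuclear extracts from COS-1 cells transfected with pMT2-GATA4 or pMT2-NKX2-5 (harvested 48 h) preincubated 10 min with 50 μM compound, then 20 min with 32P-labeled GATA4- or NKX2-5-site probe; native 5% PAGE, phosphorimager quantitation; antibody supershift controls; mean ± SD, n = 3–5.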

[12] = target: Hydroxycarboxylic acid receptor 2 (Homo sapiens) (UniProt Q8TDS4); test: Antagonist activity at human GPR109A expressed in rat Chem-4 cells assessed as inhibition of calcium flux at 10 uM by fluorescence assay; assay type: functional, cell-based; in short: as §2
Sequence of Hydroxycarboxylic acid receptor 2 (Homo sapiens) (Q8TDS4 whole entry): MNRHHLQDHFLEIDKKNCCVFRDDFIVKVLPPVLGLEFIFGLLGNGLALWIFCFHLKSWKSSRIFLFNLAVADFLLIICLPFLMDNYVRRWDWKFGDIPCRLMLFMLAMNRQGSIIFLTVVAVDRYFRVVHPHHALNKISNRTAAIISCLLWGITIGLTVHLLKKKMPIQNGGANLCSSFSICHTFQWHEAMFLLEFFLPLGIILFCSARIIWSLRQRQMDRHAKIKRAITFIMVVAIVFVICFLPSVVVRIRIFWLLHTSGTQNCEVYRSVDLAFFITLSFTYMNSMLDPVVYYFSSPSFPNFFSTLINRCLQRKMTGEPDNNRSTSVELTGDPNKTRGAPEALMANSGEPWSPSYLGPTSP

[13] = target: Mitogen-activated protein kinase 1 (Homo sapiens) (UniProt P28482); test: Inhibition of human ERK2 at 30 uM; in short: as §1
Sequence of Mitogen-activated protein kinase 1 (Homo sapiens) (P28482 whole entry): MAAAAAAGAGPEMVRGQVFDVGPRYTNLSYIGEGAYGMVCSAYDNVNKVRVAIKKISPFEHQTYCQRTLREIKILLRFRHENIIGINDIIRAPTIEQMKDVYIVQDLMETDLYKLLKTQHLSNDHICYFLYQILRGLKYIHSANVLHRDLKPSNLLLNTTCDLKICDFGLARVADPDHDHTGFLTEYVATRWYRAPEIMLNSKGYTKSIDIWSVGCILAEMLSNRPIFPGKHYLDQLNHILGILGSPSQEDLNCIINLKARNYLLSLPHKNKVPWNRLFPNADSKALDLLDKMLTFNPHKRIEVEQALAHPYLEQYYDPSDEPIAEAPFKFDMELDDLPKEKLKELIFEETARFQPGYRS

[14] = Induction of necrosis in endothelin-1 induced neonatal rat ventricular cardiomyocytes assessed as release of adenylate kinase at 50 uM measured after 24 hrs by bioluminescence assay; assay type: cell-based; settings: cardiac muscle cell
In short: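 Neonatal rat cardiomyocytes treated 24 h at 50 μM; adenylate kinase released into medium measured by ToxiLight bioluminescence on a luminometer; relative to vehicle, mean ± SD, n = 3.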

[15] = target: Hydroxycarboxylic acid receptor 2 (Homo sapiens) (UniProt Q8TDS4); test: Agonist activity at human GPR109A expressed in Chem-4 cells assessed as induction of calcium flux at 12.5 uM by fluorescence assay; assay type: functional, cell-based; in short: as §2
[16] = target: Epidermal growth factor receptor (Homo sapiens) (UniProt P00533); test: Inhibition of human EGFR at 30 uM; in short: as §1
Sequence of Epidermal growth factor receptor (Homo sapiens) (P00533 whole entry): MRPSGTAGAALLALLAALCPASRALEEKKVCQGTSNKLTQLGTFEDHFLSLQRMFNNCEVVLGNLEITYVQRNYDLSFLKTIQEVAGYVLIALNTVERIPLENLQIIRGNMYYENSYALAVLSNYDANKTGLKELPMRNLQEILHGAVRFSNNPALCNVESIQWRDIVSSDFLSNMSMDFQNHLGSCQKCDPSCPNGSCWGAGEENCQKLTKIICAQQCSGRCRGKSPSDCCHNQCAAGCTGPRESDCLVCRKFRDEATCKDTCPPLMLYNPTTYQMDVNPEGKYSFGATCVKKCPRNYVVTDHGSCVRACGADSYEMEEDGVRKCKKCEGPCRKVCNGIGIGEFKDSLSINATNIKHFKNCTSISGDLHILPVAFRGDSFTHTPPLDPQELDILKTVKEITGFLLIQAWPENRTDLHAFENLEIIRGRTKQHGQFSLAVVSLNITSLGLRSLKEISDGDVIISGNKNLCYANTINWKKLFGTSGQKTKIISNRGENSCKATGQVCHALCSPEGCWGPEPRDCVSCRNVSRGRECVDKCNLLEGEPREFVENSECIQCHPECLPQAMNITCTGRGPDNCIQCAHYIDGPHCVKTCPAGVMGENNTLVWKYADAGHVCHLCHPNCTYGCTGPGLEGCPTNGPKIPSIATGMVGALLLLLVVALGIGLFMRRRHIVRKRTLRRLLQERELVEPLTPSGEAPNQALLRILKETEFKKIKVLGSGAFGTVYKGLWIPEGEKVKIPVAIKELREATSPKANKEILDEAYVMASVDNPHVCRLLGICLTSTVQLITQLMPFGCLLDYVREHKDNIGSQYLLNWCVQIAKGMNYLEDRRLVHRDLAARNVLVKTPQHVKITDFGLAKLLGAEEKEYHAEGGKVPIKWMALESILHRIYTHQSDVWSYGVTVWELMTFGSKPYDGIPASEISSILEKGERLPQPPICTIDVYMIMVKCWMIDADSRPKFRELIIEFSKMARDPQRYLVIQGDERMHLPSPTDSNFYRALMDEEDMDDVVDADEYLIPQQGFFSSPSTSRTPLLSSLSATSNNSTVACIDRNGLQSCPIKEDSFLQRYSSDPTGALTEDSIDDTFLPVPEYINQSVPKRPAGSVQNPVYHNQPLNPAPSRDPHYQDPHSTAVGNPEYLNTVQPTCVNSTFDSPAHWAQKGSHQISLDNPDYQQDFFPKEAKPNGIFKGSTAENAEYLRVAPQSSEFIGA

Sequence of Vascular endothelial growth factor receptor 2 (Homo sapiens) (P35968 whole entry): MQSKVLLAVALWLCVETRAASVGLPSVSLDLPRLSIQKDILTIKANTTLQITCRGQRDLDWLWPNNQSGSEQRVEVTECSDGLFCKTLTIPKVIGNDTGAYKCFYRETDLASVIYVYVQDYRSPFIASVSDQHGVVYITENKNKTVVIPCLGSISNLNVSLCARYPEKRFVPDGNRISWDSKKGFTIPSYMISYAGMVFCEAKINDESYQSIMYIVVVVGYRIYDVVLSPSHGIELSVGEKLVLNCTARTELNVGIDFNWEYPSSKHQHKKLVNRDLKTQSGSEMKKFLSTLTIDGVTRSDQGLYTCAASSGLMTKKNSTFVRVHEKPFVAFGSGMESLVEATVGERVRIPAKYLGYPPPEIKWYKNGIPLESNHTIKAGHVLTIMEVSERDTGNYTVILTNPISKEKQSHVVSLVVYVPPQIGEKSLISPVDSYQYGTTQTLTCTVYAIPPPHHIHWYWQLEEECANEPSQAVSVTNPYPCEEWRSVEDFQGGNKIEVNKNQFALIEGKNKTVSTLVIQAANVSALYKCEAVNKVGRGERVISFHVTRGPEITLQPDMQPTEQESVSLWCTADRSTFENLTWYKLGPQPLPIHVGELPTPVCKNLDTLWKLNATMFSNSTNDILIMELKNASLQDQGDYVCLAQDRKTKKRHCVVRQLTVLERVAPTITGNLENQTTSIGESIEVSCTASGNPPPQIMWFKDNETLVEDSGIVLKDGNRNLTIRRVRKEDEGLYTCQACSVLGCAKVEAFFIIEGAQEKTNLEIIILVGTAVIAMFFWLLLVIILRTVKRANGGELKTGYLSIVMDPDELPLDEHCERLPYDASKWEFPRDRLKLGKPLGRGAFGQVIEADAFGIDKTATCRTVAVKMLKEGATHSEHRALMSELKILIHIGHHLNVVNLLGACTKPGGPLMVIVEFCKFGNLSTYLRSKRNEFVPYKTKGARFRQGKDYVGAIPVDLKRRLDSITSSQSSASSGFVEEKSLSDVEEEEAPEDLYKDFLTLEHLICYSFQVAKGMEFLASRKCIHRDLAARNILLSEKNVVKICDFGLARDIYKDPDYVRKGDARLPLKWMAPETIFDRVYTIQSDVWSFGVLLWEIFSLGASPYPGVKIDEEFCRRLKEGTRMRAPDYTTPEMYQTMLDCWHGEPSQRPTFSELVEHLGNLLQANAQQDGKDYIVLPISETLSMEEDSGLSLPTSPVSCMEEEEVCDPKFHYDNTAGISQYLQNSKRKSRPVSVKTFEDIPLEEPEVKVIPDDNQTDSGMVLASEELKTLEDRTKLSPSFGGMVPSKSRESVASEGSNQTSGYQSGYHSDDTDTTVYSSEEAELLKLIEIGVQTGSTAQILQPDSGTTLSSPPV

inhibition [1]: 64%
Activity [3]: inactive
inhibition [4]: 59.5%
Stability [5]: Stable
Activity [6]: inactive
inhibition [8]: 91.8%
inhibition [9]: inactive
Drug metabolism [10]: Metabolite_Detected
inhibition [11]: inactive
inhibition [12]: 58.5%
inhibition [13]: inactive
Activity [15]: inactive
inhibition [16]: 54%
Compound: CCN(CC)c1ccc(NC(=O)c2c(-c3ccccc3)noc2C)cc1
Activity [2]: inactive
inhibition [7]: Active
Activity [14]: Non-Toxic
